According to paper PMC7274130 (Biochimica et Biophysica Acta. Proteins and Proteomics, 2020):
Each block holds one substance with its values, some of them ahead of it.

How the values were obtained:
[1] = cited from earlier work
[2] = Degradation of [3H]-THF-γ2 on incubation with rat whole blood; assay type: in vitro ADME; conditions: 37 °C, radio-TLC, mean ± SD, n = 3
[3] = Degradation of [3H]-THF-γ2 on incubation with mouse whole blood; assay type: in vitro ADME; conditions: 37 °C, radio-TLC; for amount of minor degradation product, % of total: over the 60 min incubation with [3H]-THF
[4] = Degradation of [3H]-THF-γ2 on incubation with human whole blood; assay type: in vitro ADME; conditions: 37 °C, radio-TLC, mean ± SD, n = 3
Summary of the method: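 Heparinized whole blood from three healthy male donors. 1 ml was pre-warmed 5 min at 37 °C, then spiked with [3H]-THF (Pro- or C-terminal Leu-labelled; final 93 nmol ml−1) and shaken at 37 °C, sampled 0–60 min. Stopped with ice-cold water/acetonitrile; supernatants were dichloromethane-extracted. The aqueous phase went to silica radio-TLC with 1 cm scintillation counting, and fragments were assigned by synthetic-peptide Rf. Mean ± […], n = 3.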

[5] = 60 min incubation with [3H]-THF

Substance: H-LEDGPKFL-OH [THF-γ2]
half-life of THF in human plasma [1]: about 12 min

Substance: H-Gly-Pro-Lys-Phe-Leu-OH [4–8]
amount of minor degradation product, % of total [3]: < 10 % of total

Substance: H-LEDGPK-OH [1–6]
amount of minor degradation product, % of total [3]: < 10 % of total

Further lines, results first:

concentration of degradation product, % of the total peptides present ([2]; 5 min incubation with [3H]-THF): 4.72% ± 1.05
concentration of degradation product, % of the total peptides present [2, 5]: 54.90% ± 0.87
concentration of degradation product, % of the total peptides present ([3]; 60 min incubation with [3H]-THF, mean ± SD, n = 3): 36.52% ± 2.69
concentration of degradation product, % of the total peptides present ([4]; 5 min incubation with [3H]-THF): 2.16% ± 0.96
Substance: H-Glu-Asp-Gly-Pro-Lys-OH [2–6]

concentration of degradation product, % of the total peptides present ([2]; 20 min incubation with [3H]-THF): 27.80% ± 3.32
concentration of degradation product, % of the total peptides present [4, 5]: 30.36% ± 7.84
Substance: H-DGPKFL-OH [3–8]
